In the RNAGym collection of RNA variant scans (doi:10.1126/science.aae0568):
This sample holds only a part of the variants without activity.

B1: tRNA (parent)
chain: GUUCCGUUGGCGUAAUGGUAACGCGUCUCCCUCCUAAGGAGAAGACUGCGGGUUCGAGUCCCGUACGGAACG

Variants of: B1
Assay: yeast fitness relative to wild type (ratio to wild type); higher = fitter; tRNA-Arg(CCU), competitive growth, 37 C, YPD
Summary of the method: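 Amplicons of the tRNA-Arg(CCU) gene were sequenced, 100-nucleotide paired-end, from the start population and from each end population of a pooled yeast competition. The competition, in six parallel replicates, lasted 24 hours in YPD at 37°C. Fitness relative to wild type was calculated from changes in genotype frequencies. Genotypes had to have ≥ 100 starting reads, and estimates < 0.5 were set to 0.5.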

Variant | yeast fitness
GUUCCGUUGGCGUAAUGAUAACGCGGCUCCCUCCUAAGGAGAAGACUCCGGGUUCGAGUCCCGUGCGGAACG | ≤ 0.5
GUUCCGUUGGCGUAAUGACAAUGCGUCUCCCUCCUAAGGAGAAGACUGCGGGUUCGAGUCCCGUACGGAACG | 0.641
GUUCCGUUGGCGUAAUGAUAACGCGUCUCCCUCCUAAGGAGAAGACUGCGGGUUCGACUCCCGUACGAAACG | ≤ 0.5
GUUCCGUUGGCGUAAUGAUAACGCGUCUCCCUCCUAAGGAGAAGACUGCGGGUUCGAGUCCCAUACGGCACG | 0.827
GUUCCGUUGGCGUAAUGAUAACGCGGCUCCCUCCUAAGGGGAAGACUGCGGGUUCGAGGCCAGUACGGAACG | ≤ 0.5
GUUCCGUUGGCGUAAUGAAAACGCGUCUCCCUCCUAAGGAGAAGACUGCGGGUUCGAGUCCCGUACGGAACG | 0.594
GUUCCGUUGGCGUAAUGAAAACGCGUCUCCCUCCUAAGGAGAAGACUGCGGGUUCGAGUCCCAUACGGAACG | ≤ 0.5
GUUCCGUUGGCGUAAUGAUAACGCGUCUCCCUCCUAAGGAGAAGACUGCGGAUUGGAGUCCCGUACGGAACG | 0.571
GUUCCGUUGGCGUAAUGAUAACGCGUCUCCCUCCUAAGGAGAAGACUGCAGGUUCGAGUCUCGUACGGAACG | ≤ 0.5
GUUCCGUUGGCGUAAUGAUAACGCGCCUCCCUCCUAAGGCGAAGACUGCGGGUACGAGUCCCGUACGGAACG | ≤ 0.5
GUUCCGUUGGCGUAAUGAUAACGCGUCUCCCUCCUAAGGAGAAGACUGCGCGUUCGAGUCCCGUUCGGAACG | ≤ 0.5
GUUCCGUUGGCGUAAUGAUAACGCGAUUCCCUCCUAAGGAGAAGACUGUGGGUUCGAAUCCCGUGCGGAACG | ≤ 0.5
GUUCCGUUGGCGUAAUGAUAACGCGUCUCCCUCCUAAGGAGAAAACUGCGGGUUCGAGUCCCGUACGAAACG | ≤ 0.5
GUUCCGUUGGCGUAAUGAUAACGCGUCUCCCUCCUAAGGAGAAGACUGCGGCUUCGAGUCCCGUACUGUACG | ≤ 0.5
GUUCCGUUGGCGUAAUGAUAACGCGUCUCCCUCCUAAGGAGAAGACUGCCGGUUCGACUUCCGUAGGGAACG | ≤ 0.5
GUUCCGUUGGCGUAAUGAUAACGCGUCUCCCUCCUAAGGAGAAGACUGCGAGUUCGAGUCCCGUACGGAACG | 0.625
GUUCCGUUGGCGUAAUGAUAACGCGUCUCCCUCCUAAGGAGAAGACUGCCGGUUGGAGUCCCGUACGGAACG | ≤ 0.5
GUUCCGUUGGCGUAAUGAUAACGCGUCUCCCUCCUAAGGAGAAGACUACGGGUUCGAGUCCCGUACGGAACG | 0.765
GUUCCGUUGGCGUAAUGAAAACGCGUCUCCCUCCUAAGGAGAAGACUGCGGGUUCGAGUCGCGUACGGAACG | ≤ 0.5

Variant | yeast fitness
GUUCCGUUGGCGUAAUGAUAACGCGGCUCCCUCCUAAGGAGAAGACUGCCGGUUCGAGUCCACUACGGAACG | ≤ 0.5
GUUCCGUUGGCGUAAUGAUAACGCGUCUCCCUCCUAAGGAGAAGACUGCGGGUUCGAGUCCCGUACGUAACG | 0.711
GUUCCGUUGGCGUAAUGAUAACGCGUCUCCCUCCUAAGGAGAAGACUGCGGGUUCGAGUCCCGUACGAAACG | 0.795
GUUCCGUUGGCGUAAUGAUAACGCGUCUCCCUCCUAAGGAGAAGACUGCGCGUUCGAGUCCCAUACGGAACG | ≤ 0.5
GUUCCGUUGGCGUAAUGAUAACGCGGCUCCCUCCUAAGGAGAAGACUGCGGGUUUGAGUGCCGUACGGAACG | 0.512
GUUCCGUUGGCGUAAUGAUAACGCGUCUCCCUCCUAAGGAGAAGACUGCGGGUUCGACUCCCGUUCGGAACG | ≤ 0.5
GUUCCGUUGGCGUAAUGAAAACGCGUCUCCCUCCUAAGGAGAAGACUGCGCGUUCGAGUCCCGCACGGAACG | ≤ 0.5
GUUCCGUUGGCGUAAUGAUAACGCGUCUCCCUCCUAAGGAGAAGACUGCCGGUUCGAGUCCCGUACGGAACG | 0.615
GUUCCGUUGGCGUAAUGAUAACGCGUCUCCCUCCUAAGGAGAAGACUGCAGGUUCGAGUCCGGUACGGAACG | ≤ 0.5
GUUCCGUUGGCGUAAUGAUAACGCGUCUCCCUCCUAAGGAGAAGACUGCGGAUUCGAGUCCCGUCCGGAACG | ≤ 0.5
GUUCCGUUGGCGUAAUGAUAACGCGUCUCCCUCCUAAGGAGAAGACUGCGGGUUCGACUCCCGUACGGAACG | 0.792
GUUCCGUUGGCGUAAUGAUAACGCGUCUCCCUCCUAAGGAGAAGACUGCGGGUUCGAAUCCCGUACGGAACG | 0.765
GUUCCGUUGGCGUAAUGACAAGGAGUCUCCCUCCUAAGCAGAAGCCUGCGGGUUCGAGUCCCGUACGGAACG | 0.619
GUUCCGUUGGCGUAAUGAAAACGCGUGUCCCUCCUAAGCAGAAGACUGCGGGUUCGAGUCCCGUACGGAACG | ≤ 0.5
GUUCCGUUGGCGUAAUGAUAACGCGUCUCCCUCCUAAGGAGAAGACUGCGGGUUCCAGUCCCGUACGGAACG | 0.521
GUUCCGUUGGCGUAAUGAUAACGCGUCUCCCUCCUAAGGAGAAGACUGCGGGUUCAAGUCCCGUACGGAACG | 0.705
GUUCCGUUGGCGUAAUGAAAACGCGUCUCCCUCCUAAGGAGAAGACUGCGGGUUCAAGUUGCGUACGGAACG | ≤ 0.5
GUUCCGUUGGCGUAAUGAUAACGCGUCUCCCUCCUAAGGAGAAGACUCAGGGAUCAACUCCCGUACGGAACG | ≤ 0.5
GUUCCGUUGGCGUAAUGAUAACGCGUCUCCCUCCUAAGGAGAAAACUGCGGGUCCGAAUCCCGUACUGAACG | ≤ 0.5
